The results in this text go back to ChEMBL document CHEMBL1126619, “Design of thymidylate synthase inhibitors using protein crystal structures: the synthesis and biological evaluation of a novel class of 5-substituted quinazolinones” (J Med Chem, 1993).

For series [1], the target named is T1, Thymidylate synthase (Homo sapiens, UniProt P04818). In words: (§1) Inhibition of human Thymidylate synthase.
In series [2] the test system is L1210. Kind of series: Inhibition of mouse L1210 (murine leukemia) cell growth measured using a modification of the MTT36 colorimetric assay of Mosmann. Format: functional, cell-based.
In series [3] the target is T1, Thymidylate synthase. The description is as §1. This is another data set of the same source.
Series [4] relates to L1210. In words: The ratio of IC50 of the inhibitor (assayed in L1210 cells) in presence and absence of thymidine. Format: functional, Mus musculus. In a few lines: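 Murine L1210 leukemia cells grown in RPMI-1640 with 5% fetal calf serum and 0.5% DMSO, seeded at 1000 cells/well, over nine 2-fold serial dilutions of compound, with or without 10 μM thymidine replenished daily over 3 days.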

For the next series, the system named is CCRF-CEM. Kind of series: Inhibition of human lymphoblastic leukemia (CCRF-CEM) cell growth measured using a modification of the MTT36 colorimetric assay of Mosmann. The format is functional, cell-based.
The next series relates to GC3/MTK-. In words: Inhibition of cellular growth in human adenocarcinoma cell line (GC3/M TK) deficient in thymidine kinase. The format is functional, cell-based.
The target of series [5] is T2, Thymidylate synthase (Escherichia coli, UniProt C3SWJ7). Kind of series: (§2) Inhibition of purified Escherichia coli Thymidylate synthase.
For series [6], the target named is T2, Thymidylate synthase. The description is as §2. This is another data set of the same source.
A short description of series [7]: Partition coefficient (logP). Format: physicochemical. The conditions noted are these: octanol/water.
For series [8], the target named is T1, Thymidylate synthase. Kind of series: Compound was tested for TS activity against human Thymidylate synthase by tight binding kinetics.

Bounds are passed on as bounds.

T1 sequence (P04818 whole entry): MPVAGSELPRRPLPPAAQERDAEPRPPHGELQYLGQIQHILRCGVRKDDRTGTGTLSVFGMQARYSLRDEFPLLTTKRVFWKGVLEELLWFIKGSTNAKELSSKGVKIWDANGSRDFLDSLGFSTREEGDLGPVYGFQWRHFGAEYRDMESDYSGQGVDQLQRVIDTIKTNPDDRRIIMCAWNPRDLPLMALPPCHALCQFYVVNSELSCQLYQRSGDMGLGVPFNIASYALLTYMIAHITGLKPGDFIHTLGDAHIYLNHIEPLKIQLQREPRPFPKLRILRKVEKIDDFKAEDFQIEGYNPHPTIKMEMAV
T2 sequence (C3SWJ7 whole entry): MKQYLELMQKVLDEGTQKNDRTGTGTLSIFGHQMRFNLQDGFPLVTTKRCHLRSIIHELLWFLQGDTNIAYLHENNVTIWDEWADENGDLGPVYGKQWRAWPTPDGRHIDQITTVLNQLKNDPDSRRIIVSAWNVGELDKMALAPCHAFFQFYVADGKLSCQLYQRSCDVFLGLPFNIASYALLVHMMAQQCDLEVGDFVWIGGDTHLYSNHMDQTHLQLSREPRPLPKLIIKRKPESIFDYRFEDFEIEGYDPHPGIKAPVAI

Usually Ki stands for a measure of affinity in units of concentration, obtained from inhibition or displacement. As a reminder, the IC50 is the concentration that gives 50% inhibition. Read a low IC50 as higher potency. Turning to `Nc1nc(O)c2c(Sc3ccncc3)c(Cl)ccc2n1`, the inhibition constant (Ki) turned out to be 18 nM at Thymidylate synthase [1] and 20 nM at Thymidylate synthase [3]. Further, the concentration for half-maximal inhibition (IC50) in the series with L1210 [2] stood at 1300 nM; with CCRF-CEM, 2100 nM; in the series on GC3/MTK-, 2050 nM. Also, the Thymidine shift with L1210 [4] is reported as approximately 14.
Consider `Cc1nc(O)c2c(Sc3cccnc3)c(C)ccc2n1`, for which the inhibition constant Ki on Thymidylate synthase [1] amounted to 1100 nM; on Thymidylate synthase [5], 9300 nM; at Thymidylate synthase [3], 310 nM; on Thymidylate synthase [6] it was 1700 nM. Besides, the IC50 with L1210 [2], in the series with CCRF-CEM and in the series on GC3/MTK- was more than 2500 nM each time.
By logP is commonly meant a log measure of how a compound divides between an organic and an aqueous phase. A high value points to a more lipophilic compound. For `Cc1nc(O)c2c(Sc3ccc([N+](=O)[O-])cc3)c(C)ccc2n1`, the Ki on Thymidylate synthase [1] is 78 nM; at Thymidylate synthase [5] it was 730 nM; on Thymidylate synthase [3], 56 nM; on Thymidylate synthase [6] it was 490 nM. In addition, in [7], the log partition coefficient (logP) was 3.29. Moreover, the IC50 was 3000 nM with L1210 [2], 2900 nM in the series on CCRF-CEM and more than 4000 nM in the series with GC3/MTK-. The Thymidine shift in the series on L1210 [4] is given as 3.3.
Consider `Cc1nc(O)c2c(Sc3ccncc3)cccc2n1`, for which the figures for the Ki at Thymidylate synthase [5], on Thymidylate synthase [3] and at Thymidylate synthase [6] were 30000 nM, 960 nM and 10000 nM, respectively. Also, the 50% inhibitory concentration (IC50) with CCRF-CEM and in the series with GC3/MTK- was more than 26900 nM throughout.
Turning to `Cc1nc(O)c2c(Sc3ccnc(C(F)(F)F)c3)c(C)ccc2n1`, the Ki on Thymidylate synthase [5] is 540 nM; on Thymidylate synthase [3] it was 70 nM; on Thymidylate synthase [6], 230 nM.
`COc1cc(Sc2c(C)ccc3nc(C)nc(O)c23)ccn1`: the Ki amounted to 46 nM at Thymidylate synthase [1], 710 nM on Thymidylate synthase [5], 37 nM at Thymidylate synthase [3] and 280 nM at Thymidylate synthase [6]. In the series with GC3/MTK-, this molecule came in with a 50% inhibitory concentration (IC50) of more than 5000 nM.
For `Cc1nc(O)c2c(Sc3ccccc3)cccc2n1`, the IC50 with L1210 [2] and with CCRF-CEM was more than 4200 nM throughout. In addition, the inhibition constant (Ki) on Thymidylate synthase [3] and on Thymidylate synthase [6] was more than 10000 nM each time.
`COc1ccc2nc(C)nc(O)c2c1Sc1ccncc1`: the IC50 with L1210 [2] came out at 21000 nM; in the series on CCRF-CEM, 26000 nM; in the series on GC3/MTK-, 32000 nM. Also, the Ki was 3900 nM on Thymidylate synthase [5] and 1500 nM on Thymidylate synthase [6].
Regarding `Cc1nc(O)c2c(Sc3ccncc3)c(O)ccc2n1`, the IC50 in the series with L1210 [2], in the series on CCRF-CEM and in the series on GC3/MTK- was more than 50000 nM throughout. The Ki at Thymidylate synthase [5] was 190000 nM; on Thymidylate synthase [3], 8800 nM; on Thymidylate synthase [6], 51000 nM. Besides, in the series on L1210 [4], the Thymidine shift is listed as 1.
For the molecule `Cc1nc(O)c2c(Sc3ccnnc3)c(C)ccc2n1`, the results for the Ki on Thymidylate synthase [5], at Thymidylate synthase [3] and on Thymidylate synthase [6] were 1100 nM, 87 nM and 600 nM, respectively. Besides, the 50% inhibitory concentration (IC50) with GC3/MTK- is more than 12500 nM.
On to `Cc1nc(O)c2c(Sc3ccc(C(=O)O)cc3)c(C)ccc2n1`, for which the figures for the Ki at Thymidylate synthase [1] and at Thymidylate synthase [3] were 65 nM and 141 nM, respectively. Moreover, the IC50 was 50000 nM in the series on L1210 [2], more than 50000 nM in the series with CCRF-CEM and more than 50000 nM with GC3/MTK-. Also, the Thymidine shift in the series with L1210 [4] is more than 5.
Turning to `Cc1nc(O)c2c(Oc3ccccc3)cccc2n1`, the IC50 in the series with L1210 [2] and in the series with CCRF-CEM was more than 50000 nM throughout. The inhibition constant (Ki) at Thymidylate synthase [3] and at Thymidylate synthase [6] was more than 100000 nM in each case.
`Cc1ccc2nc(N)nc(O)c2c1Sc1ccc(C(=O)N[C@H](CCC(=O)O)C(=O)O)cc1` had a Ki at Thymidylate synthase [8] of 0.124 nM. The values for the half-inhibitory concentration (IC50) in the series with L1210 [2], in the series on CCRF-CEM and with GC3/MTK- were 2500 nM, 520 nM and 1700 nM, respectively. For the same molecule, the Thymidine shift in the series on L1210 [4] is listed as approximately 8.
The like results for `Cc1nc(O)c2c(Sc3ccc(C(=O)N[C@H](CCC(=O)O)C(=O)O)cc3)c(C)ccc2n1` were, in that order, 1.31 nM, 1050 nM, 990 nM, 4100 nM and more than 22.
For the molecule `Cc1ccc2nc(N)nc(O)c2c1Sc1ccnnc1`, the results for the IC50 in the series on L1210 [2], in the series with CCRF-CEM and in the series on GC3/MTK- were 1600 nM, 880 nM and 1500 nM, respectively. The molecule further gave an inhibitory constant (Ki) on Thymidylate synthase [3] of 13 nM. Further, the Thymidine shift in the series with L1210 [4] is reported as 17.6.
With `Cc1nc(O)c2c(Sc3ccnc(N(C)C)c3)c(C)ccc2n1`, the Ki on Thymidylate synthase [1] was 58 nM; on Thymidylate synthase [3] it was 80 nM. In addition, the results for the IC50 in the series with L1210 [2], with CCRF-CEM and in the series with GC3/MTK- were 4050 nM, 10500 nM and 18000 nM, respectively. Besides, the Thymidine shift in the series on L1210 [4] was 4.25.
As to `Cc1cc(Sc2c(C)ccc3nc(C)nc(O)c23)ccn1`, the inhibition constant (Ki) was 66 nM at Thymidylate synthase [1], 530 nM on Thymidylate synthase [5], 39 nM on Thymidylate synthase [3] and 240 nM at Thymidylate synthase [6]. Moreover, the figures for the IC50 in the series with L1210 [2], with CCRF-CEM and with GC3/MTK- were 4200 nM, 4200 nM and 5000 nM, respectively.
Consider `Cc1nc(O)c2c(Sc3ccncc3)c(C)ccc2n1`, for which the Ki at Thymidylate synthase [1] amounted to 58 nM; on Thymidylate synthase [5] it was 820 nM; at Thymidylate synthase [3] it was 93 nM; at Thymidylate synthase [6], 500 nM. In addition, the logP in [7] turned out to be 2.16. For the same molecule, the half-maximal inhibitory concentration (IC50) was found to be 3500 nM with L1210 [2], 5200 nM in the series with CCRF-CEM and 6000 nM in the series with GC3/MTK-. Also, the Thymidine shift in the series with L1210 [4] is more than 14.
As to `Cc1ccc2nc(N)nc(O)c2c1Sc1ccnc(N(C)C)c1`, the inhibition constant (Ki) on Thymidylate synthase [1] is 50 nM; on Thymidylate synthase [3], 32 nM. The results for the IC50 in the series with L1210 [2], in the series on CCRF-CEM and in the series with GC3/MTK- were 1800 nM, 4900 nM and 5200 nM, respectively. The Thymidine shift in the series on L1210 [4] was more than 20.
As to `Cc1nc(O)c2c(Sc3ccccn3)cccc2n1`, the inhibition constant Ki at Thymidylate synthase [1] is 190000 nM; on Thymidylate synthase [5] it was more than 80000 nM; on Thymidylate synthase [3], 120000 nM; at Thymidylate synthase [6] it was more than 80000 nM. Moreover, the IC50 in the series with L1210 [2], in the series with CCRF-CEM and with GC3/MTK- was more than 50000 nM in each case. Moreover, the Thymidine shift with L1210 [4] is reported as 1.
As to `CCc1ccc2nc(C)nc(O)c2c1Sc1ccncc1`, the inhibition constant (Ki) at Thymidylate synthase [1] was 590 nM; on Thymidylate synthase [3], 200 nM. In addition, the half-inhibitory concentration (IC50) in the series with L1210 [2], in the series on CCRF-CEM and with GC3/MTK- was more than 10000 nM in each case. Further, in the series on L1210 [4], the Thymidine shift is reported as approximately 10.
`Cc1ccc2nc(N)nc(O)c2c1Sc1ccnc(C(F)(F)F)c1`: the inhibition constant Ki on Thymidylate synthase [1] came to 24 nM; on Thymidylate synthase [3] it was 28 nM. For the same molecule, the concentration for half-maximal inhibition (IC50) in the series on L1210 [2] was 1800 nM; in the series with CCRF-CEM, more than 2000 nM; in the series with GC3/MTK-, more than 2000 nM. Besides, the Thymidine shift in the series with L1210 [4] is given as more than 5.
`Cc1nc2ccc(C)c(Sc3ccc(S(=O)(=O)c4ccccc4)cc3)c2c(=O)[nH]1`: the log partition coefficient (logP) in [7] is 4.67. In addition, the results for the IC50 in the series on L1210 [2], in the series with CCRF-CEM and with GC3/MTK- were 1800 nM, 2100 nM and 4500 nM, respectively.
Take `Cc1ccc2nc(N)[nH]c(=O)c2c1Sc1ccncc1` [NOLATREXED]: the IC50 in the series with L1210 [2] was found to be 1000 nM; with CCRF-CEM it was 810 nM; in the series on GC3/MTK-, 1000 nM. Further, the Ki on Thymidylate synthase [5] is 140 nM; at Thymidylate synthase [6], 49 nM.
